Data: ChEMBL document CHEMBL1125399, “Perfluorocarbon-based antidiabetic agents” (1992)

Organism: Mus musculus
Assay: Percent plasma glucose concentration of drug treated mice (ob/ob) relative to vehicle control animals
Assay type: functional
Procedure, shortened: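 Female ob/ob mice, 10 weeks old, fed ad libitum, in groups of 7–11. Dosed po once daily for 4 days in 0.5% methyl cellulose vehicle. Decapitated the next morning; 0.1 mL blood into saline with Trasylol and EDTA; plasma glucose by autoanalyzer. Reciprocal-transformed (y = 160/x) harmonic mean given as % of vehicle. Bonferroni-adjusted comparisons.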

Point of comparison: O=C(Nc1ccc(Cc2nn[nH]n2)cc1)C(F)(F)C(F)(F)C(F)(F)F, Activity 96%. Against it:
- O=C(Nc1ccc(CCCCc2nn[nH]n2)cc1)C(F)(F)C(F)(F)C(F)(F)C(F)(F)C(F)(F)C(F)(F)C(F)(F)F — lower, 73%
- O=C(Nc1ccc(CCc2nn[nH]n2)cc1)C(F)(F)C(F)(F)C(F)(F)C(F)(F)C(F)(F)C(F)(F)C(F)(F)F — higher, 119%
- O=C(Nc1cccc2ncccc12)C(F)(F)C(F)(F)C(F)(F)C(F)(F)C(F)(F)C(F)(F)C(F)(F)F — lower, 64%
- O=C(Nc1ccccc1)C(F)(F)C(F)(F)C(F)(F)C(F)(F)C(F)(F)C(F)(F)C(F)(F)F — lower, 74%
- CCOC(=O)C(F)(F)C(F)(F)C(F)(F)C(F)(F)C(F)(F)C(F)(F)C(F)(F)F — lower, 72%
- CCCCCCCCCCCCCCCCCC(=O)Nc1ccc(Cc2nn[nH]n2)cc1 — higher, 108%
- O=C(O)C(F)(F)C(F)(F)C(F)(F)C(F)(F)C(F)(F)C(F)(F)C(F)(F)F — lower, 60%
- O=C(Nc1ccc(Cc2nnn[nH]2)cc1)C(F)(F)C(F)(F)C(F)(F)C(F)(F)C(F)(F)C(F)(F)C(F)(F)C(F)(F)C(F)(F)C(F)F — lower, 62%
- COc1ccc2c(c1)CCCN2C(=O)C(F)(F)C(F)(F)C(F)(F)C(F)(F)C(F)(F)C(F)(F)C(F)(F)F — higher, 132%
- CCCCCCCCC(=O)NCCCCCc1nnn[nH]1 — higher, 100%
- O=C(Nc1ccc(Cc2nnn[nH]2)cc1)C(F)(F)C(F)(F)C(F)(F)C(F)(F)C(F)(F)C(F)(F)F — lower, 93%
- O=C(Nc1cccnc1)C(F)(F)C(F)(F)C(F)(F)C(F)(F)C(F)(F)C(F)(F)C(F)(F)F — lower, 74%
- O=C(N1CCCc2ccccc21)C(F)(F)C(F)(F)C(F)(F)C(F)(F)C(F)(F)C(F)(F)C(F)(F)F — higher, 115%
- O=C(NCCCCCc1nnn[nH]1)C(F)(F)C(F)(F)C(F)(F)F — lower, 91%
- O=C(Nc1ccccn1)C(F)(F)C(F)(F)C(F)(F)C(F)(F)C(F)(F)C(F)(F)C(F)(F)F — lower, 56%
- O=C(N1CCc2ccccc2C1)C(F)(F)C(F)(F)C(F)(F)C(F)(F)C(F)(F)C(F)(F)C(F)(F)F — lower, 87%
- O=C(Nc1ccc(CCCc2nn[nH]n2)cc1)C(F)(F)C(F)(F)C(F)(F)F — lower, 72%
- NCC(F)(F)C(F)(F)C(F)(F)C(F)(F)C(F)(F)C(F)(F)C(F)(F)F — lower, 84%
- O=C(NCCCCCc1nn[nH]n1)C(F)(F)C(F)(F)C(F)(F)C(F)(F)C(F)(F)C(F)(F)C(F)(F)F — lower, 54%
- O=C(Nc1ccc(Cc2nnn[nH]2)cc1)C(F)(F)C(F)(F)C(F)(F)C(F)(F)C(F)(F)C(F)(F)C(F)(F)C(F)F — lower, 65%
- O=C(NCC(F)(F)C(F)(F)C(F)(F)F)c1ccc(Cc2nn[nH]n2)cc1 — lower, 90%
- O=C(Nc1ccc(CCc2nn[nH]n2)cc1)C(F)(F)C(F)(F)C(F)(F)F — lower, 76%
- Cc1csc(=N)n1C(=O)C(F)(F)C(F)(F)C(F)(F)C(F)(F)C(F)(F)C(F)(F)C(F)(F)F — lower, 94%
- O=C(N1CCN(c2ccccn2)CC1)C(F)(F)C(F)(F)C(F)(F)C(F)(F)C(F)(F)C(F)(F)C(F)(F)F — lower, 76%
- O=C(Nc1ncccn1)C(F)(F)C(F)(F)C(F)(F)C(F)(F)C(F)(F)C(F)(F)C(F)(F)F — lower, 49%
- O=C(Nc1cccc(Cc2nn[nH]n2)c1)C(F)(F)C(F)(F)C(F)(F)C(F)(F)C(F)(F)C(F)(F)C(F)(F)F — lower, 60%
- O=C(NO)C(F)(F)C(F)(F)C(F)(F)C(F)(F)C(F)(F)C(F)(F)C(F)(F)F — lower, 52%
- O=C(NCc1ccccc1)C(F)(F)C(F)(F)C(F)(F)C(F)(F)C(F)(F)C(F)(F)C(F)(F)F — higher, 106%
- O=C(NCCCCCc1nn[nH]n1)C(F)(F)C(F)(F)C(F)(F)C(F)(F)C(F)(F)C(F)(F)C(F)(F)C(F)(F)F — lower, 57%
- O=C(Nc1cccc(Cc2nn[n-]n2)c1)C(F)(F)C(F)(F)C(F)(F)F.[Na+] — lower, 71%
- O=C(NCCCCCc1nn[n-]n1)C(F)(F)C(F)(F)C(F)(F)C(F)(F)C(F)(F)C(F)(F)C(F)(F)C(F)(F)F.[Na+] — lower, 62%
- O=C(NCCCCCc1nn[n-]n1)C(F)(F)C(F)(F)C(F)(F)C(F)(F)C(F)(F)C(F)(F)C(F)(F)F.[Na+] — lower, 48%
- O=C(Nc1ccc(Cc2nn[n-]n2)cc1)C(F)(F)C(F)(F)C(F)(F)C(F)(F)C(F)(F)C(F)(F)C(F)(F)F.[Na+] — lower, 55%
- O=C(Nc1ccccc1Cc1nn[n-]n1)C(F)(F)C(F)(F)C(F)(F)F.[Na+] — lower, 84%
- CN(C(=O)C(F)(F)C(F)(F)C(F)(F)C(F)(F)C(F)(F)C(F)(F)C(F)(F)F)c1ccc(Cc2nnn(C)n2)cc1 — lower, 70%
- O=C(Nc1ccc(Cc2nn[nH]n2)cc1)c1cc(C(F)(F)F)cc(C(F)(F)F)c1 — lower, 82%
- O=C(Nc1ccc(F)cc1)C(F)(F)C(F)(F)C(F)(F)C(F)(F)C(F)(F)C(F)(F)C(F)(F)F — lower, 91%
- O=C(Nc1ccc(Cc2nnn[nH]2)cc1)C(F)(F)C(F)(F)F — lower, 86%
- O=C(NCCc1ccccn1)C(F)(F)C(F)(F)C(F)(F)C(F)(F)C(F)(F)C(F)(F)C(F)(F)F — lower, 63%
- O=C(NCCc1nnn[nH]1)C(F)(F)C(F)(F)C(F)(F)C(F)(F)C(F)(F)C(F)(F)C(F)(F)C(F)(F)F — lower, 65%
- O=C(O)C(F)(F)C(F)(F)C(F)(F)F — higher, 101%
- O=C(NCCCCCc1nnn[nH]1)C(F)(F)F — lower, 95%
- NC(=O)C(F)(F)C(F)(F)C(F)(F)C(F)(F)C(F)(F)C(F)(F)C(F)(F)F — lower, 65%
- O=C(Nc1ccc(Cc2nnn[nH]2)cc1)C(F)(F)C(F)(F)C(F)(F)C(F)(F)C(F)(F)C(F)(F)C(F)(F)C(F)(F)C(F)(F)F — lower, 71%
- O=C(Nc1ccccc1Cc1nn[nH]n1)C(F)(F)C(F)(F)C(F)(F)F — lower, 91%
- O=C(Nc1ccc(-c2nn[nH]n2)cc1)C(F)(F)C(F)(F)C(F)(F)C(F)(F)C(F)(F)C(F)(F)C(F)(F)F — lower, 82%
- O=C(Nc1ccccc1O)C(F)(F)C(F)(F)C(F)(F)C(F)(F)C(F)(F)C(F)(F)C(F)(F)F — lower, 85%
- O=C(NCC(F)(F)C(F)(F)C(F)(F)F)c1cccc(Cc2nn[nH]n2)c1 — lower, 93%
- O=C(Nc1ccc(Cc2nnn[nH]2)cc1)C(F)(F)C(F)(F)C(F)(F)C(F)(F)C(F)(F)C(F)(F)C(F)(F)C(F)(F)F — lower, 63%
- O=C(Nc1ccc(CCCc2nn[nH]n2)cc1)C(F)(F)C(F)(F)C(F)(F)C(F)(F)C(F)(F)C(F)(F)C(F)(F)F — lower, 63%
- O=C(Nc1ccccc1Cc1nn[nH]n1)C(F)(F)C(F)(F)C(F)(F)C(F)(F)C(F)(F)C(F)(F)C(F)(F)F — lower, 66%
- O=C(N(Cc1ccccc1)c1cccc(Cc2nn[nH]n2)c1)C(F)(F)C(F)(F)C(F)(F)F — lower, 78%
- O=C(Nc1ccc(Cc2nnn[nH]2)cc1)C(F)(F)F — higher, 104%
- OCC(F)(F)C(F)(F)C(F)(F)C(F)(F)C(F)(F)C(F)(F)C(F)F — lower, 67%
- O=C(Nc1ccc(Cc2nnn[nH]2)cc1)C(F)(F)C(F)(F)C(F)(F)C(F)(F)F — lower, 92%
- O=C(Nc1ccc(Cc2nn[nH]n2)cc1)c1c(F)c(F)c(F)c(F)c1F — lower, 75%
- O=C(Nc1nn[nH]n1)C(F)(F)C(F)(F)C(F)(F)C(F)(F)C(F)(F)C(F)(F)C(F)(F)F — lower, 64%
- O=C(Nc1cccc(Cc2nn[nH]n2)c1)C(F)(F)C(F)(F)C(F)(F)F — lower, 86%
- O=C(Nc1ccc(Cc2nnnn2Cc2ccccc2)cc1)C(F)(F)C(F)(F)C(F)(F)C(F)(F)C(F)(F)C(F)(F)C(F)(F)F — lower, 82%
